Experimental data of several laboratories.
Protocols differ between the studies behind these lines.
MET: Hepatocyte growth factor receptor (MET, Homo sapiens, UniProt P08581)
MET M1250T: Hepatocyte growth factor receptor (MET, Homo sapiens, UniProt P08581, M1250T)
MET Y1235D: Hepatocyte growth factor receptor (MET, Homo sapiens, UniProt P08581, Y1235D)

Structure (SMILES)	target	test	setting	quantity	result
CC(C)CC(=O)N1CCc2nc(-c3ccc(Br)cc3)nc(N(C)Cc3ccccc3)c2C1	MET	cell-free assay, competition with immobilised ligand	0.1 µM	remaining binding	99%
CN(CCCC(F)(F)F)c1nccc(-c2cnn3ncccc23)n1	MET M1250T	binding	1 µM	remaining binding	100%
CC/C(=N\NC(=O)NCc1cccc(O)c1)c1ccc(O)c(C)c1O	MET Y1235D	enzyme activity, inhibitor	0.1 µM	inhibition	0.7%
Nc1ncnc2occ(-c3ccc(NC(=O)Nc4cc(C(F)(F)F)ccc4F)cc3)c12	MET Y1235D	cell-free assay	20 µM	remaining signal	1.6%
Cc1ccc(C(=O)Nc2ccc(CN3CCN(C)CC3)c(C(F)(F)F)c2)cc1C#Cc1cnc2cccnn12	MET M1250T	cell-free assay	23.5 nM	remaining signal	86%
CC1CCCN1c1nccc(-c2cnn3ncccc23)n1 (stereo not drawn)	MET M1250T	binding	1 µM	remaining binding	100%
Cc1cc(NC(=O)c2cccc3cc(-c4cccc5[nH]nc(N)c45)ccc23)ccc1F	MET	enzyme activity, inhibitor	0.1 µM	activity vs control	104%
CC(C)(C)c1nc2c(s1)c1nc(N)ncc1c1ccc(NS(=O)(=O)c3c(F)cccc3F)c(F)c12	MET	enzyme activity, inhibitor, radiometric	1 µM	remaining activity	90%
CCCOc1ccc([C@@H]2[C@@H](C(=O)O)[C@H](c3ccc4c(c3)OCO4)CN2CC(=O)Nc2c(CC)cccc2CC)cc1	MET M1250T	cell-free assay, competition with immobilised ligand	1 µM	remaining binding	81%
Cc1ccc(NC(=O)c2ccc(C)c(C(F)(F)F)c2)cc1C#Cc1nn(C2CCC(O)CC2)c2ncnc(N)c12 (stereo not drawn)	Hepatocyte growth factor receptor (MET, Homo sapiens, UniProt P08581, Y1230C)	cell-free assay	10 µM	remaining signal	139%
CN(C)C(=O)Cn1cc(-c2nc(C3(c4ccc(-c5cnc(N)nc5)cc4)CC3)no2)cn1	MET	cell-free assay, competition with immobilised ligand	1 µM	remaining binding	73%
COc1cc(Cl)c(C(=O)N[C@@H](CN[C@H]2CC[C@@H](N)CC2)Cc2ccc(C#N)cc2)cc1-c1ccc(CN[C@H](C)c2ccc(C)cc2)o1	MET	enzyme activity, inhibitor	1 µM	remaining activity	63%
Oc1ccc(-c2nc(-c3ccncc3)c(-c3ccc(F)cc3)[nH]2)cc1	MET	cell-free assay	0.5 µM	remaining signal	94.4%
Cc1sc(C(=O)NC2COC2)cc1-n1cc(NC(=O)Nc2c(F)cccc2Cl)cn1	MET	enzyme activity, inhibitor	10 µM	remaining activity	77%
CO[C@@H](C)c1c(Nc2ccc([C@H](N(C)C(=O)C3CCS(=O)(=O)CC3)C(F)(F)F)cc2)cnc2cc(Cl)nn12	MET Y1235D	cell-free assay, competition with immobilised ligand	1 µM	remaining binding	100%
Cc1cnc(NC2CCOCC2)nc1-n1cnc(C(=O)NC(CN)c2cc(F)cc(Cl)c2)c1 (stereo not drawn)	MET	enzyme activity, inhibitor, radiometric	1 µM	remaining activity	101%
O=C(Nc1cnn(-c2csc(C(=O)NC3COC3)c2)c1)Nc1ccccc1Cl	MET	enzyme activity, inhibitor	5 µM	remaining activity	102%
O=C(NC[C@@H]1[C@H]2CN(C(=O)OCc3cc(C(F)(F)F)cc(C(F)(F)F)c3)C[C@@H]12)c1ccc2[nH]nnc2c1	MET M1250T	cell-free assay, competition with immobilised ligand	1 µM	remaining binding	100%
CCN(CC)CCNC(=O)c1c(C)[nH]c(/C=C2\C(=O)Nc3ccc(F)cc32)c1C	MET	cell-free assay	0.5 µM	remaining signal	91%
N[C@H]1CCN(c2nccc(-c3cnn4ncccc34)n2)C1	MET Y1235D	binding	1 µM	remaining binding	100%
N#CCCc1ccc2c(c1)-c1[nH]c3ccc([N+](=O)[O-])cc3c1CC(=O)N2	MET	cell-free assay	0.5 µM	remaining signal	119%
C[C@H]1CCN(c2nccc(-c3cnn4ncccc34)n2)C1	MET	binding	1 µM	remaining binding	94%
Cc1c(NC(=O)c2cc(C(N)=O)nc3cc(F)ccc23)c(C(F)(F)F)nn1Cc1ccc(C(C)(C)C)cc1	MET Y1235D	cell-free assay, competition with immobilised ligand	1 µM	remaining binding	84%
O=C(Nc1ccc(Cl)cc1)c1ccccc1NCc1ccncc1	MET	cell-free assay	0.5 µM	remaining signal	92.2%
CN(C)c1ncc(F)c(-c2cnn3ncccc23)n1	MET Y1235D	binding	1 µM	remaining binding	100%
CNC(=O)c1cc2c(Oc3ccc(NC(=O)C4(C(=O)Nc5ccc(F)cc5)CC4)cc3)ccnc2cc1OC	Hepatocyte growth factor receptor (MET, Homo sapiens, UniProt P08581, Y1230D)	enzyme activity, inhibitor, radiometric	1 µM	inhibition	100%
NS(=O)(=O)c1cc(NC(=O)Cc2ccccc2)ccc1Oc1cccc(Cl)c1	MET	cell-free assay, competition with immobilised ligand	1 µM	remaining binding	91%
Cc1cnn2ncc(-c3ccnc(N(C)C)n3)c2c1	MET Y1235D	binding	1 µM	remaining binding	87%
CC(=O)Nc1c(C(C)=O)c(=O)n(C)c2nc(-c3ccc(Cl)cc3Cl)c(-c3ccc(Cl)cc3)cc12	MET	cell-free assay, competition with immobilised ligand	1 µM	remaining binding	100%
COc1ccnn2ncc(-c3ccnc(N(C)C)n3)c12	MET M1250T	binding	1 µM	remaining binding	100%
